# Test results reported in ChEMBL document CHEMBL1687698, “Discovery of INCB9471, a Potent, Selective, and Orally Bioavailable CCR5 Antagonist with Potent Anti-HIV-1 Activity” (ACS Med Chem Lett, 2010).
# pIC50, pKd: −log10 of the molar value. Calls of active or inactive are those of the source. The calls are words filed in the database; no cut-off is given here.
# What was measured:
# [1] = biological target: T1, C-C chemokine receptor type 5 (Homo sapiens, UniProt P51681); assay: Displacement of [125I]MIP-1beta from CCR5 in IL-10-stimulated human monocytes; format: cell-based
# [2] = tested on: Human immunodeficiency virus 1; assay: Antiviral activity against HIV-1 R5 clade C infected in human PBMC cells; format: functional; details: Human immunodeficiency virus 1, R5 clade C
# [3] = Cmax in rat at 20 mg/kg, po; format: ADME, organism-based; set-up: dose 20 mg/kg, route oral; details: in vivo
# [4] = AUC in dog at 20 mg/kg, po; format: ADME, organism-based, Canis lupus familiaris; set-up: dose 20 mg/kg, route oral; details: plasma
# [5] = Systemic clearance in dog at 1 mg/kg, iv; format: ADME, organism-based, Canis lupus familiaris; set-up: dose 1 mg/kg, route intravenous; details: in vivo
# [6] = biological target: T1, C-C chemokine receptor type 5; assay: Activation of CCR5 in human PBMC cells; format: cell-based
# [7] = tested on: Human immunodeficiency virus 1; assay: Antiviral activity against HIV-1 R5 clade F infected in human PBMC cells; format: functional; details: Human immunodeficiency virus 1, R5 clade F
# [8] = biological target: Voltage-gated inwardly rectifying potassium channel KCNH2 (Homo sapiens, UniProt Q12809); assay: Inhibition of human hERG
# Outline: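 hERG potassium current was measured by patch clamp, and IC50 was derived from current inhibition.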
# Canis familiaris = assay: Volume of distribution in dog at 1 mg/kg, iv; format: ADME, organism-based, Canis lupus familiaris; set-up: dose 1 mg/kg, route intravenous; details: in vivo
# [9] = Oral bioavailability in rat at 20 mg/kg; format: ADME, organism-based; details: in vivo
# [10] = biological target: T1, C-C chemokine receptor type 5; assay: Antagonist activity at CCR5 assessed as inhibition of ERK phosphorylation; format: functional
# [11] = AUC in dog at 1 mg/kg, iv; format: ADME, organism-based, Canis lupus familiaris; set-up: dose 1 mg/kg, route intravenous; details: plasma
# Cytochrome P450 2C9 = Cytochrome P450 2C9 (Homo sapiens, UniProt P11712); assay: Inhibition of CYP2C9; format: ADME
# [12] = tested on: Human immunodeficiency virus 1; assay: Antiviral activity against HIV-1 R5 clade B infected in human PBMC cells; format: functional; details: Human immunodeficiency virus 1, R5 clade B
# [13] = Induction of Cytochrome P450 up to 30 uM; format: ADME
# [14] = Half life in dog at 1 mg/kg, iv; format: ADME, organism-based, Canis lupus familiaris; set-up: dose 1 mg/kg, route intravenous; details: in vivo
# [15] = Half life in rat at 20 mg/kg, po; format: ADME, organism-based; set-up: dose 20 mg/kg, route oral; details: in vivo
# [16] = Tmax in rat at 20 mg/kg, po; format: ADME, organism-based; set-up: dose 20 mg/kg, route oral; details: in vivo
# [17] = biological target: T1, C-C chemokine receptor type 5; assay: Antagonist activity at CCR5 assessed as inhibition of intracellular calcium mobilization; format: functional, cell-based
# Cytochrome P450 2D6 = Cytochrome P450 2D6 (Homo sapiens, UniProt P10635); assay: Inhibition of CYP2D6; format: ADME
# [18] = biological target: T1, C-C chemokine receptor type 5; assay: Antagonist activity at CCR5 assessed as inhibition of receptor internalization; format: functional
# [19] = tested on: Human immunodeficiency virus 1; assay: Antiviral activity against HIV-1 BaL infected in PHA-stimulated human PBMC cells assessed as viral p24 core protein level after 7 days by ELISA; format: functional, organism-based; details: Human immunodeficiency virus 1, BaL, 168 h
# Outline: (§1)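 Human PBMC activated with PHA, then infected with HIV-1 (ADA or BaL strain). Infectivity was read as viral p24 core protein in the culture supernatants.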
# [20] = Half life in rat at 1 mg/kg, iv; format: ADME, organism-based; set-up: dose 1 mg/kg, route intravenous; details: in vivo
# [21] = Protein binding in human serum assessed as fraction unbound; format: ADME, cell-free
# [22] = Cmax in dog at 20 mg/kg, po; format: ADME, organism-based, Canis lupus familiaris; set-up: dose 20 mg/kg, route oral; details: in vivo
# Cytochrome P450 1A2 = biological target: T2, Cytochrome P450 1A2 (Homo sapiens, UniProt P05177); assay: Inhibition of CYP1A2; format: ADME
# T2 sequence (P05177 whole entry): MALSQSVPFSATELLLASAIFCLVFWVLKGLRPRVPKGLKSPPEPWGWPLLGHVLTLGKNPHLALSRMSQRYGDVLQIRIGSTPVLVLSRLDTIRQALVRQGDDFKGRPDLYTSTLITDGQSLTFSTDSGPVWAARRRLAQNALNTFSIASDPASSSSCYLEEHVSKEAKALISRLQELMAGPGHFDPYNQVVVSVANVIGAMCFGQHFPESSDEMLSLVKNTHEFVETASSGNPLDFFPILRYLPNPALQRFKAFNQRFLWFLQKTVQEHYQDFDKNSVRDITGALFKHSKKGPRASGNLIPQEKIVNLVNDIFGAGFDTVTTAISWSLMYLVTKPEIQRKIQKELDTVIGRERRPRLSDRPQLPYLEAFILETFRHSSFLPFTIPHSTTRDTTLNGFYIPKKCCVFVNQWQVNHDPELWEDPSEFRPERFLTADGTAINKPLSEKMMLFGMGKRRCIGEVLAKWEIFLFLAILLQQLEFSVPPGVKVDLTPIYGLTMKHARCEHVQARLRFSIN
# Rattus norvegicus = assay: Volume of distribution in rat at 1 mg/kg, iv; format: ADME, organism-based; set-up: dose 1 mg/kg, route intravenous; details: in vivo
# [23] = tested on: Human immunodeficiency virus 1; assay: Antiviral activity against HIV-1 R5 clade G infected in human PBMC cells; format: functional; details: Human immunodeficiency virus 1, R5 clade G
# [24] = tested on: Human immunodeficiency virus 1; assay: Antiviral activity against HIV-1 X4 infected in PBMC cells; format: functional, organism-based
# [25] = Half life in human in repeated dosing regimen; format: ADME, organism-based; details: in vivo
# [26] = Systemic clearance in rat at 1 mg/kg, iv; format: ADME, organism-based; set-up: dose 1 mg/kg, route intravenous; details: in vivo
# [27] = Half life in dog at 20 mg/kg, po; format: ADME, organism-based, Canis lupus familiaris; set-up: dose 20 mg/kg, route oral; details: in vivo
# Cytochrome P450 2C19 = Cytochrome P450 2C19 (Homo sapiens, UniProt P33261); assay: Inhibition of CYP2C19; format: ADME
# [28] = Plasma concentration in rat at 20 mg/kg, po after 24 hrs; format: ADME, organism-based; set-up: dose 20 mg/kg, route oral
# [29] = AUC in rat at 1 mg/kg, iv; format: ADME, organism-based; set-up: dose 1 mg/kg, route intravenous; details: plasma
# [30] = tested on: Human immunodeficiency virus 1; assay: Antiviral activity against HIV-1 R5 clade D infected in human PBMC cells; format: functional; details: Human immunodeficiency virus 1, R5 clade D
# Cytochrome P450 3A4 = Cytochrome P450 3A4 (Homo sapiens, UniProt P08684); assay: Inhibition of CYP3A4; format: ADME
# [31] = AUC in rat at 20 mg/kg, po; format: ADME, organism-based; set-up: dose 20 mg/kg, route oral; details: plasma
# [32] = tested on: Human immunodeficiency virus 1; assay: Antiviral activity against HIV-1 R5 clade J infected in human PBMC cells; format: functional; details: Human immunodeficiency virus 1, R5 clade J
# [33] = Tmax in dog at 20 mg/kg, po; format: ADME, organism-based, Canis lupus familiaris; set-up: dose 20 mg/kg, route oral; details: in vivo
# [34] = tested on: Human immunodeficiency virus 1; assay: Antiviral activity against HIV-1 ADA infected in PHA-stimulated human PBMC cells assessed as viral p24 core protein level after 7 days by ELISA; format: functional, organism-based; details: Human immunodeficiency virus 1, ADA, 168 h; outline: as §1
# [35] = tested on: Human immunodeficiency virus 1; assay: Antiviral activity against HIV-1 R5 clade E infected in human PBMC cells; format: functional; details: Human immunodeficiency virus 1, R5 clade E
# [36] = Oral bioavailability in dog at 20 mg/kg; format: ADME, organism-based, Canis lupus familiaris; details: in vivo
# [37] = Permeability across basolateral to apical side in human Caco2 cells; format: ADME, cell-based; details: Caco-2, read-out: permeability
# [38] = tested on: Human immunodeficiency virus 1; assay: Antiviral activity against HIV-1 R5 clade A infected in human PBMC cells; format: functional; details: Human immunodeficiency virus 1, R5 clade A
# T1 sequence (P51681 whole entry): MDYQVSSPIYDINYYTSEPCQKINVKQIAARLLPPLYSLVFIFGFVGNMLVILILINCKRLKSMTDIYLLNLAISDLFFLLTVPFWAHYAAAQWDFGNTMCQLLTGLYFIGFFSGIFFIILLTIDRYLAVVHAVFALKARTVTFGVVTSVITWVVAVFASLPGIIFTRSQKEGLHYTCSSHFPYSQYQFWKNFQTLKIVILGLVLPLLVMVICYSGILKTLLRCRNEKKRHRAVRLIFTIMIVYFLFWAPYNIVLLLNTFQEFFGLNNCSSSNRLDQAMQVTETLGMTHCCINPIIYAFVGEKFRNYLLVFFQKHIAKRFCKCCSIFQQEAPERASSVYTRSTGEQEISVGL
# Sequence of Cytochrome P450 2C9 (P11712 whole entry): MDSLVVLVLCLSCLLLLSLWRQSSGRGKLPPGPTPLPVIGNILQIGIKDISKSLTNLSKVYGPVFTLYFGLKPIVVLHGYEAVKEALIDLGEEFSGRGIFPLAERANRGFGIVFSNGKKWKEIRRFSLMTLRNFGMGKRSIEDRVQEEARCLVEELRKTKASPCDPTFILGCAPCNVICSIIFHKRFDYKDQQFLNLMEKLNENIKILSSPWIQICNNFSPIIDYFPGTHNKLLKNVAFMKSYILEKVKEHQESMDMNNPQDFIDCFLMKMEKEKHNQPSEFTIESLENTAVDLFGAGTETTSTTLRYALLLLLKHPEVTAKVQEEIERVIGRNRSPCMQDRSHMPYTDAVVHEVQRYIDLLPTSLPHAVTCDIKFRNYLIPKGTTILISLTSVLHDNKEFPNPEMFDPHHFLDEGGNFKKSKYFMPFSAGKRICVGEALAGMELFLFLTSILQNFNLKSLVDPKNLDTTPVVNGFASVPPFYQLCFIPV
# Sequence of Cytochrome P450 2D6 (P10635 whole entry): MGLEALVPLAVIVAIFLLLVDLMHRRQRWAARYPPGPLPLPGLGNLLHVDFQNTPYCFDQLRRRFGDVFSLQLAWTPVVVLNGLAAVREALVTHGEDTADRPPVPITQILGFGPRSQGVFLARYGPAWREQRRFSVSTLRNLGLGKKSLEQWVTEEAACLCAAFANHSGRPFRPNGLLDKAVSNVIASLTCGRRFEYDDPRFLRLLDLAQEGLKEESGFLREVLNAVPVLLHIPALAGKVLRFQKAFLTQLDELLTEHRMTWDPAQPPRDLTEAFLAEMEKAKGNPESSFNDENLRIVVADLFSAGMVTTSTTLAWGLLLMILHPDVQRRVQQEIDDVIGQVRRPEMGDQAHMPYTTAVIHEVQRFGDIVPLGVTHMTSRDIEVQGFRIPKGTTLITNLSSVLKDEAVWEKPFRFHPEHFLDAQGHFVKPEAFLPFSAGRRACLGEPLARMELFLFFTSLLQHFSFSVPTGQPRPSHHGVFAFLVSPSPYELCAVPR
# Sequence of Cytochrome P450 3A4 (P08684 whole entry): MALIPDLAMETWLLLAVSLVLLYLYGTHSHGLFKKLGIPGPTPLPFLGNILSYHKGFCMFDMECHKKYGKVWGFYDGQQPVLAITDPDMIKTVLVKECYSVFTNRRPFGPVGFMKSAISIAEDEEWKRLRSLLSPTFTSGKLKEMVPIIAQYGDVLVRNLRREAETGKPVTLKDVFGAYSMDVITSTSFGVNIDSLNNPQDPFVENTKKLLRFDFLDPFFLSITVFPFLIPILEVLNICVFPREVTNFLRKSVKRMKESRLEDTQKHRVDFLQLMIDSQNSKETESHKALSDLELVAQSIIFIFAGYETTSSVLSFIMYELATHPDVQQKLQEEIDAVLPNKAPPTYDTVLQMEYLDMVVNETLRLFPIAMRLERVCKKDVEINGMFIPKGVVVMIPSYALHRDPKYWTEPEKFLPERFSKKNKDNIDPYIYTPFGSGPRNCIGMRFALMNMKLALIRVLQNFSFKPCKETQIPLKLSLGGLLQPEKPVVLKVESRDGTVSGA
# Sequence of Cytochrome P450 2C19 (P33261 whole entry): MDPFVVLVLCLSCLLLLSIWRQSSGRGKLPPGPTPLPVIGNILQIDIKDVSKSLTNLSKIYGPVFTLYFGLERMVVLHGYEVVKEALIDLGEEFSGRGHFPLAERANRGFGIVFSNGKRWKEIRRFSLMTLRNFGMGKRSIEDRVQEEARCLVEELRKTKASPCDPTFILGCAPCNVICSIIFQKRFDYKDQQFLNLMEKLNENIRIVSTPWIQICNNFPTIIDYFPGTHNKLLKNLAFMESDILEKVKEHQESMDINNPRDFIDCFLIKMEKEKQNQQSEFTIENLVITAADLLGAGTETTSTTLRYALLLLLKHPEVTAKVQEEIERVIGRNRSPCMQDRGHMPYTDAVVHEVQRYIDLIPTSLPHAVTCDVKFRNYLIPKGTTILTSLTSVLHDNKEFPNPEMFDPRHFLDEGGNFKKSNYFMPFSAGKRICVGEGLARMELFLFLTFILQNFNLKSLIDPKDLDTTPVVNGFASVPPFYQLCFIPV
# Sequence of Voltage-gated inwardly rectifying potassium channel KCNH2 (Q12809 whole entry): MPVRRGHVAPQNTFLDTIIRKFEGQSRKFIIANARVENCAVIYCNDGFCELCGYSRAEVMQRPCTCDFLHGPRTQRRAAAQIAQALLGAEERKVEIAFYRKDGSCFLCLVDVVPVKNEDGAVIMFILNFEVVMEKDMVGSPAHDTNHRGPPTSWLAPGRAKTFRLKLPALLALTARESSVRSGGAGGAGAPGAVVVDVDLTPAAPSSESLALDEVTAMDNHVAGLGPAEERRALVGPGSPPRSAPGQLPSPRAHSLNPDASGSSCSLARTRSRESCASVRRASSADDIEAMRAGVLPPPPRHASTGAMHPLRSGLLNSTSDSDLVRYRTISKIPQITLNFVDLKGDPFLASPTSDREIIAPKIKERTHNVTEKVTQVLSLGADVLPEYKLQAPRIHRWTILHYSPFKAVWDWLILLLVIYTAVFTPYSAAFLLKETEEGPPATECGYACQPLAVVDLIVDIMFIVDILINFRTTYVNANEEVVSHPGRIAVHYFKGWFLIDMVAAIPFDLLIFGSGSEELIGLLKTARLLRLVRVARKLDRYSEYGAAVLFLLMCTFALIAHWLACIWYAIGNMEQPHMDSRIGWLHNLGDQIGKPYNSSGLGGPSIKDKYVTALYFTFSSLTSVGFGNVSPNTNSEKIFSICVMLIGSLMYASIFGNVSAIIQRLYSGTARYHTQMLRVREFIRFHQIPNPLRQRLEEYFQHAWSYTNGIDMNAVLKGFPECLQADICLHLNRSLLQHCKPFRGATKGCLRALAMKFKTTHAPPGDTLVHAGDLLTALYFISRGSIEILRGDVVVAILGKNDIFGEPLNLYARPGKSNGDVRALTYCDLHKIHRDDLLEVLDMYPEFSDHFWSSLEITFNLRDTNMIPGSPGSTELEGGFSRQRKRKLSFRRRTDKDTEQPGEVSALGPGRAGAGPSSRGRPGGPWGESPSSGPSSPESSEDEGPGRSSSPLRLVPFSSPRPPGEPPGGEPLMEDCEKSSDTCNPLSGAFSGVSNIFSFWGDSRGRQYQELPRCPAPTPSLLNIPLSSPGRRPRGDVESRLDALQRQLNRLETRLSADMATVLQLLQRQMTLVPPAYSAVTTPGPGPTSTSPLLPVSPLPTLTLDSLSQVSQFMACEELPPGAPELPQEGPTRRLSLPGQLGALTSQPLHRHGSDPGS
structure (smiles),measurement,setting,value
Cc1ncnc(C)c1C(=O)N1CCC(C)(N2CCN([C@@H]3c4ccc(C(F)(F)F)cc4C[C@H]3O)[C@@H](C)C2)CC1,pIC50,[1],6.68
CCO[C@@H]1Cc2cc(C(F)(F)F)ccc2[C@H]1N1CCN(C2(C)CCN(C(=O)c3c(C)ncnc3C)CC2)C[C@@H]1C [INCB-9471],IC90,[2],9 nM
same,Cmax,[3],4.07 µM
same,pIC50,[1],8.19
same,AUC,[4],150 µM·h
same,clearance,[5],3.33 mL/min/kg
same,pKd,[6],8.51
same,IC90,[7],9 nM
same,pIC50,[8],5.35
same,Vd,Canis familiaris,3.8 L/kg
same,bioavailability,[9],100%
same,pIC50,[10],8.52
same,AUC,[11],7.85 µM·h
same,pIC50,Cytochrome P450 2C9,< 4.60
same,IC90,[12],9 nM
same,Activity,[13],Not Active
same,half-life,[14],11 h
same,half-life,[15],12 h
same,Tmax,[16],3 h
same,pIC50,[17],7.80
same,pIC50,Cytochrome P450 2D6,< 4.60
same,pIC50,[18],8.82
same,pIC50,[19],9.80
same,half-life,[20],6 h
same,fraction unbound,[21],0.16
same,Cmax,[22],14 µM
same,pIC50,Cytochrome P450 1A2,< 4.60
same,Vd,Rattus norvegicus,4.1 L/kg
same,IC90,[23],9 nM
same,Activity,[24],inactive
same,half-life,[25],58 h
same,clearance,[26],10.3 mL/min/kg
same,half-life,[27],17 h
same,pIC50,Cytochrome P450 2C19,< 4.60
same,concentration at 24 h,[28],1.09 µM
same,AUC,[29],2.9 µM·h
same,IC90,[30],9 nM
same,pIC50,Cytochrome P450 3A4,< 4.60
same,AUC,[31],55.2 µM·h
same,IC90,[32],9 nM
same,Tmax,[33],0.5 h
same,pIC50,[34],9.44
same,IC90,[35],9 nM
same,bioavailability,[36],95%
same,Papp B→A,[37],16.5 ×10⁻⁶ cm/s
same,IC90,[38],9 nM
Cc1ncnc(C)c1C(=O)N1CCC(C)(N2CCN(C3CCc4cc(Br)ccc43)[C@@H](C)C2)CC1 (mixture of isomers),pIC50,[1],6.72
CO[C@H]1Cc2cc(C(F)(F)F)ccc2[C@@H]1N1CCN(C2(C)CCN(C(=O)c3c(C)ncnc3C)CC2)C[C@@H]1C,pIC50,[1],< 6.00
COC[C@@H](c1ccc(C(F)(F)F)cc1)N1CCN(C2(C)CCN(C(=O)c3c(C)ncnc3C)CC2)C[C@@H]1C [VICRIVIROC],pIC50,[19],9.64
same,half-life,[25],28 h
same,pIC50,[34],9.25
CCO[C@H]1Cc2cc(C(F)(F)F)ccc2[C@@H]1N1CCN(C2(C)CCN(C(=O)c3c(C)ncnc3C)CC2)C[C@@H]1C,pIC50,[1],< 6.00
CO[C@@H]1Cc2cc(C(F)(F)F)ccc2[C@H]1N1CCN(C2(C)CCN(C(=O)c3c(C)ncnc3C)CC2)C[C@@H]1C,pIC50,[1],8.34
same,pIC50,[19],7.96
same,pIC50,[34],7.92
Cc1ncnc(C)c1C(=O)N1CCC(C)(N2CCN([C@H]3c4ccc(C(F)(F)F)cc4C[C@@H]3O)[C@@H](C)C2)CC1,pIC50,[1],< 6.00
"Cc1ncnc(C)c1C(=O)N1CCC(C)(N2CCN(C3CCc4cc(C(F)(F)F)ccc43)[C@@H](C)C2)CC1 (single isomer, unassigned)",pIC50,[1],8.30
same,pIC50,[19],7.72
"Cc1ncnc(C)c1C(=O)N1CCC(C)(N2CCN(C3CCc4cc(Br)ccc43)[C@@H](C)C2)CC1 (single isomer, unassigned; diastereomer 1)",pIC50,[1],8.41
same,pIC50,[19],6.48
